# According to article PMC4969713 (Journal of Alzheimer's Disease, 2016):
# Structures can show the parent of a compound that is named as a salt.
# How the values were obtained:
# [1] = Median lethal dose after single administration; design: species or system mice; conditions: male, CD1, mouse, in vivo
# Method in brief: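 Male CD1 mice received a single dose of test compound in saline, IP at 80–200 mg/kg or orally at 200–700 mg/kg. Each dose went to a separate group (n = 6). LD50 with standard error was derived by probit analysis.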
# [2] = Metabolism in rat microsomes; assay type: in vitro ADME; conditions: for Remaining quantity: AVN-101 1 μM, RLM
# [3] = molecular target: hERG potassium channel (Homo sapiens, UniProt Q12809); test: hERG single cell patch clamp in HEK cells
# [4] = molecular target: human recombinant H2 receptors (Homo sapiens, UniProt P25021); test: Amthamine-induced cAMP accumulation in CHO-K1 cells; assay type: cell-based
# Method in brief: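 CHO-K1 cells exogenously expressing recombinant human H2 receptor were stimulated with 50 nM amthamine. Intracellular cAMP accumulation was registered, and blockade of this response by test compound was measured.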
# [5] = molecular target: hKvLQT1-hminK (IKs) (Homo sapiens, UniProt P51787); test: Cardiac channel inhibition, IKs; assay type: cell-based
# [6] = system: BALB/c mice; test: Passive avoidance, MK-801-induced amnesia, mice; assay type: in vivo
# [7] = system: male BALB/c mice; test: Elevated Plus-Maze; assay type: in vivo; conditions: IP; Buspirone 5 mg/kg; M2 0.05, 0.5, 1.0, 5.0 mg/kg
# Method in brief: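 Elevated plus-maze in mice. Read-outs were open/closed arm time ratio, open/closed visit ratio, defecations and total visits. Each treated group was compared with the placebo group by Student t-test.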
# [8] = system: male BALB/c mice; test: Passive avoidance, scopolamine-induced amnesia, mice; assay type: in vivo
# [9] = molecular target: 5-HT2B receptor (Homo sapiens, UniProt P41595); test: Intracellular Ca2+ mobilization in HEK 297 cells expressing 5-HT2B; assay type: cell-based
# [10] = molecular target: Adrenergic α2C (Homo sapiens, UniProt P18825); test: Radioligand competition, adrenergic α2C; assay type: binding
# [11] = molecular target: 5-HT2B receptor (Rattus norvegicus, UniProt P30994); test: Rat stomach fundus contraction assay
# [12] = system: guinea pigs; test: Q-T interval, guinea pigs; assay type: in vivo; conditions: 10 mg/kg IP
# [13] = Pharmacokinetics in Rhesus monkeys; assay type: in vivo; conditions: for AUC / Cmax / k el / half-life: rhesus monkey, in vivo; for k el: Kel
# [14] = molecular target: norpinephrine transporter (Homo sapiens, UniProt P23975); test: Target panel binding, norpinephrine transporter
# [15] = system: femur bone marrow cells; test: Chromosomal aberrations in femur bone marrow cells; assay type: in vivo, mice
# Method in brief: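 Mice 8–12 weeks old, male and female, were dosed orally with test compound or cyclophosphamide 20 mg/kg. Schedule was single dose with kill at 24 h, or qd for 5 days with kill 6 h after the last dose. Colchicine 4 mg/kg was given orally 2.5 h before decapitation. Femur marrow was put into 0.55% KCl at 37°C for 15 min, then spun. Scoring covered 100 metaphases per animal (500 per group), expressed as % aberrant cells.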
# [16] = system: BALB/c mice; test: Morris water maze, scopolamine-induced amnesia; assay type: in vivo; conditions: IP; AVN-101 0.2 mg/kg; Tacrine 3 mg/kg; donepezil 1 mg/kg; scopolamine 1.5 mg/kg
# Method in brief: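 Scopolamine-induced amnesia model in male BALB/c mice. Read-out was time spent in the quadrant where the escape platform had been during the two preceding training days, reported as mean ± SE.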
# [17] = molecular target: CYP3A4 (Homo sapiens, UniProt P08684); test: Metabolism by recombinant CYP3A4; assay type: in vitro ADME
# [18] = system: Sprague Dawley rats; test: Passive avoidance, scopolamine-induced amnesia, rats; assay type: in vivo; conditions: 0.05 mg/kg IP
# [19] = molecular target: 5-HT2A receptor (Homo sapiens, UniProt P28223); test: Radioligand binding competition, 5-HT2A
# [20] = molecular target: Adrenergic α2B (Homo sapiens, UniProt P18089); test: Radioligand competition, adrenergic α2B; assay type: binding
# [21] = Solubility in water; assay type: physicochemical; conditions: pH 7.4
# [22] = iv, 2 mg/kg, monkey 34887, IV 2 mg/kg
# [23] = iv, 2 mg/kg, monkey 35188, IV 2 mg/kg
# [24] = po, 10 mg/kg, Mean, PO 10 mg/kg
# [25] = po, 10 mg/kg, monkey 34920, PO 10 mg/kg
# [26] = po, 10 mg/kg, monkey 35189, PO 10 mg/kg
# [27] = 1 mg/kg PO qd for 5 days, females
# [28] = 1 mg/kg PO qd for 5 days, males
# Sequence of hKvLQT1-hminK (IKs) (P51787 whole entry): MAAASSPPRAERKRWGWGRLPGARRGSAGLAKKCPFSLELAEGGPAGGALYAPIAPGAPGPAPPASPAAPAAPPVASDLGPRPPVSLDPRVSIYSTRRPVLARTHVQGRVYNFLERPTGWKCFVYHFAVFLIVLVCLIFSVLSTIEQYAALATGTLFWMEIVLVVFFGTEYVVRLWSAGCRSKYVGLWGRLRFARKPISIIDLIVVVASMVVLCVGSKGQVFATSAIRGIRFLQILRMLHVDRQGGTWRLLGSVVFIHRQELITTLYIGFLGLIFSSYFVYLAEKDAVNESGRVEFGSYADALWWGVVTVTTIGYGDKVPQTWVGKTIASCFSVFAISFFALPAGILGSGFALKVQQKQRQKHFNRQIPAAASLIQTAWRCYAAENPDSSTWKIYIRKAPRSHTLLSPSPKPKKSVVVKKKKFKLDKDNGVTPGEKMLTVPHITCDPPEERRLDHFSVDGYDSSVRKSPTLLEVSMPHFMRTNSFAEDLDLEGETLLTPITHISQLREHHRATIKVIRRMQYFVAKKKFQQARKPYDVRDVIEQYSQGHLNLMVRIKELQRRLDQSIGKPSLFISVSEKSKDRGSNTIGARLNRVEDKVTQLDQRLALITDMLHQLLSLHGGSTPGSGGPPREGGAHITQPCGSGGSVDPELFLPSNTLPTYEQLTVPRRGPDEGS
# Sequence of 5-HT2B receptor (Rattus norvegicus, UniProt P30994) (P30994 whole entry): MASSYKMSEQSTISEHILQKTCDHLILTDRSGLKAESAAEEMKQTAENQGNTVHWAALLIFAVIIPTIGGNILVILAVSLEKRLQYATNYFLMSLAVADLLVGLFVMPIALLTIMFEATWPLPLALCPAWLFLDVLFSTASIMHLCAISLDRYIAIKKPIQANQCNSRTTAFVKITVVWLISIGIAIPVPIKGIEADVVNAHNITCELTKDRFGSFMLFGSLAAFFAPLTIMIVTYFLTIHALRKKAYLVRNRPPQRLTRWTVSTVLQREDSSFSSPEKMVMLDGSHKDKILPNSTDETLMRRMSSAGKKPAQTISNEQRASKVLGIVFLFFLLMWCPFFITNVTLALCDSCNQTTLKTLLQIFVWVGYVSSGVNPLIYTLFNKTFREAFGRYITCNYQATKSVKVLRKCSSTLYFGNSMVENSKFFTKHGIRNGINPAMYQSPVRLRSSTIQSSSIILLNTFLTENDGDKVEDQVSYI
# Sequence of 5-HT2B receptor (Homo sapiens, UniProt P41595) (P41595 whole entry): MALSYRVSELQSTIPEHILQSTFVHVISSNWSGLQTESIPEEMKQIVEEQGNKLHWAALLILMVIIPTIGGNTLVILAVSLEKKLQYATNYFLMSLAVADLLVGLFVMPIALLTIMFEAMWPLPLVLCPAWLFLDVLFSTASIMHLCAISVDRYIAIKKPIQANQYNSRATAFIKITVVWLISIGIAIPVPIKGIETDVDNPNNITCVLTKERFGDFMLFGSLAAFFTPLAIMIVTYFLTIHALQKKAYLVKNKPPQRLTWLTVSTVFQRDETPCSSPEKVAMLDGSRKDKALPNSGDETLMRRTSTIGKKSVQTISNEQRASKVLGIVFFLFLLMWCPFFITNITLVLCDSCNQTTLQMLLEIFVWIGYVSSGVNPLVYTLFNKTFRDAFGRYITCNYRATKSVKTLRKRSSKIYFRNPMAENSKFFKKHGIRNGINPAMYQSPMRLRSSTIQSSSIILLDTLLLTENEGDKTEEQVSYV
# Sequence of human recombinant H2 receptors (P25021 whole entry): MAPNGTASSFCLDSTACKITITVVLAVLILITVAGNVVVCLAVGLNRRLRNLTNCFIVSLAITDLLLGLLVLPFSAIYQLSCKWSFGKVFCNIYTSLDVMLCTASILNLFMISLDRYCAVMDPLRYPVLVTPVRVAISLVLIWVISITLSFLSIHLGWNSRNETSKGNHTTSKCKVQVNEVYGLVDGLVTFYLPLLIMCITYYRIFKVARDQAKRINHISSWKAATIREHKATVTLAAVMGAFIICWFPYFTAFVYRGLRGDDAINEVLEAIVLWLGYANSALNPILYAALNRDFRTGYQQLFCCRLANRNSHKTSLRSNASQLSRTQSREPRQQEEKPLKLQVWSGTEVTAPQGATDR
# Sequence of 5-HT2A receptor (P28223 whole entry): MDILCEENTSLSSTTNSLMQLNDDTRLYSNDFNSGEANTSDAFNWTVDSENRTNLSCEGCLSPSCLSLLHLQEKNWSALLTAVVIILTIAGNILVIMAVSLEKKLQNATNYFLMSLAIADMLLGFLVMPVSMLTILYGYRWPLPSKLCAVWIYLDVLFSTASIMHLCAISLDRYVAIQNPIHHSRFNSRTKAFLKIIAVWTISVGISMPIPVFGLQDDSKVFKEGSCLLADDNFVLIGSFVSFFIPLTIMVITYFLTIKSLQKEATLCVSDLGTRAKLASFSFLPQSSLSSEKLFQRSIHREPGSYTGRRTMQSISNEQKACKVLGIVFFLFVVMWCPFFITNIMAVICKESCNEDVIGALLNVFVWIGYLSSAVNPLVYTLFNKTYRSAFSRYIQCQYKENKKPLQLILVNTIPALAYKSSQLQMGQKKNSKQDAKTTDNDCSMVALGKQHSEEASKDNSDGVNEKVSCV
# Sequence of Adrenergic α2B (P18089 whole entry): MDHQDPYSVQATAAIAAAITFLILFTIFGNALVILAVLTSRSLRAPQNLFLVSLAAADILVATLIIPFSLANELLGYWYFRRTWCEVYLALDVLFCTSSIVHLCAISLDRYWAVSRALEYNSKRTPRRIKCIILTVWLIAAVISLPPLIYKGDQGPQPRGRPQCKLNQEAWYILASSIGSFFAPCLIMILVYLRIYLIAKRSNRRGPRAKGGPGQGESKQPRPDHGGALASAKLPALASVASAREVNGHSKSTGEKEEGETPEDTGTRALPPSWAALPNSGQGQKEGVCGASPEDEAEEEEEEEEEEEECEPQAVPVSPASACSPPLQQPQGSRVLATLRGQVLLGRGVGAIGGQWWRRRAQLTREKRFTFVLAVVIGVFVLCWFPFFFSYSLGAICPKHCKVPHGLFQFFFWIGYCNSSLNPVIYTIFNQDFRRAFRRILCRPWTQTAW
# Sequence of Adrenergic α2C (P18825 whole entry): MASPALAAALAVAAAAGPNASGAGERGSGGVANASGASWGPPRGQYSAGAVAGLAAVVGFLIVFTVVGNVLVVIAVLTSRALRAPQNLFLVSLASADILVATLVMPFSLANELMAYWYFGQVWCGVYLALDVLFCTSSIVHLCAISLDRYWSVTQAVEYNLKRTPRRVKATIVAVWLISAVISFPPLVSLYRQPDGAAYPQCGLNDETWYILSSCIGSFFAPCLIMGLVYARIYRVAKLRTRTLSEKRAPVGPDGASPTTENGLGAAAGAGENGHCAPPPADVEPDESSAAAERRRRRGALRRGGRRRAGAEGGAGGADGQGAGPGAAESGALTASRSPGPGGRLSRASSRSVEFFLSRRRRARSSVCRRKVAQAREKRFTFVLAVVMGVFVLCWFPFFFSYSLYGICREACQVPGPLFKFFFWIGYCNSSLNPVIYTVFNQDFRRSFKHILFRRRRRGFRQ
# Sequence of CYP3A4 (P08684 whole entry): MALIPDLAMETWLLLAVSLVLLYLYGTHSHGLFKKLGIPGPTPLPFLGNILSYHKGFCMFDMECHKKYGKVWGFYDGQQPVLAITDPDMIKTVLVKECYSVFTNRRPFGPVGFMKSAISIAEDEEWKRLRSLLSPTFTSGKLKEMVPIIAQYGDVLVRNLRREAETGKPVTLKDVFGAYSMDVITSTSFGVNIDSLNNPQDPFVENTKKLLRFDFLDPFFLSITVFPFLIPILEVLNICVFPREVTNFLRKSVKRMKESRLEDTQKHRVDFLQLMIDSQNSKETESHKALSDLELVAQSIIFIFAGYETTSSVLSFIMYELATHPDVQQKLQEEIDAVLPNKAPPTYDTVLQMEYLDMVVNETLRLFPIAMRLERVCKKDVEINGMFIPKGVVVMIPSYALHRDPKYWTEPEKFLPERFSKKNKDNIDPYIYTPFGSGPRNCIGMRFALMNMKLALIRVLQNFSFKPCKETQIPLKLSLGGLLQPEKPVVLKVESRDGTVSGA
# Sequence of norpinephrine transporter (P23975 whole entry): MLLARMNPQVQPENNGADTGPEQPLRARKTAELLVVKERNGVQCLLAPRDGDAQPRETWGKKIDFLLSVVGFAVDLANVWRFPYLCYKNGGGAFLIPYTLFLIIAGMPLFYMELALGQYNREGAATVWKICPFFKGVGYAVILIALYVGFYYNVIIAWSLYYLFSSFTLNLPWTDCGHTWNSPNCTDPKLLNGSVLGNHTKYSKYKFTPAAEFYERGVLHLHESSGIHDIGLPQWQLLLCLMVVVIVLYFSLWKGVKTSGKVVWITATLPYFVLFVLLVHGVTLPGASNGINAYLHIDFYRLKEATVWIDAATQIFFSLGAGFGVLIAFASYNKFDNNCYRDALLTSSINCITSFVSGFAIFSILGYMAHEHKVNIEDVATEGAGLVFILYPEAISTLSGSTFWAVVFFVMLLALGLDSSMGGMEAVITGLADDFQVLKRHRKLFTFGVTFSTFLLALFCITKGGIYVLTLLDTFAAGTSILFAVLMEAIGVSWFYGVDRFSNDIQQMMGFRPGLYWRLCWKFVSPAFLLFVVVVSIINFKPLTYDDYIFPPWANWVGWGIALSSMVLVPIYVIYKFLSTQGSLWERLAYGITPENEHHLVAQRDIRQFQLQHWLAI
smiles,measurement,setting,value
"Cc1ccc2c(c1)c1c(n2CCc2ccccc2)CCN(C)C1 [AVN-101, 2,8-dimethyl-5-penethyl-2,3,4,5-tetra-hydro-1h-pyrido[[4,3-B]]indole hydrochloride]",LD50 at 2 weeks,[1]; ip,105 ± 5 mg/kg
same,LD50 at 2 weeks,[1]; po,331 ± 101 mg/kg
same,k el,[2]; 1μM,0.352
same,Remaining quantity,[2]; 7.9 min,<1%
same,Remaining quantity,[2]; 30 min,<1%
same,half-life at 1 µM,"[2]; rat, liver microsomes",1.97 min
same,k el at 1 μM,"[2]; rat, liver microsomes",0.00558 s⁻¹
same,microsomal CLint at 1 µM,"[2]; rat, liver microsomes",703 µL/min/mg
same,IC50,[3],580 nM
same,receptor activation,[4],activated neither H1 nor H2 receptors
same,blockade of agonist-induced cell response,"[4]; 50 nM amthamine, cAMP accumulation",effectively blocked
same,IC50,[5],22500 nM
same,inhibition at 31.6 µM,[5]; read-out: % Inhibition at 31.6μM,55%
same,effect on MK-801-induced amnesia,[6]; IP,dose-dependently prevented
same,anti-amnesic dose,[6]; MK-801 model,0.5 mg/kg
same,"anxiolytic effect (open/closed arm time and visits, defecations)",[7],clear anxiolytic effects
same,reversal of scopolamine-induced amnesia vs comparators,[8]; AVN-101 5 mg/kg IP,equal to or more effective than either memantine or tacrine
same,lowest dose with preventative effect on scopolamine-induced amnesic parameters,"[8]; IP, scopolamine 0.3 mg/kg",0.02 mg/kg
same,anti-amnesic dose,[8]; scopolamine model,0.05 mg/kg
same,agonistic activity (intracellular free Ca2+),"[9]; AVN-101 alone, 10μM",lacked intrinsic agonistic activity
same,blockade of α methyl-serotonin-induced Ca2+ spike,"[9]; αMet5-HT 5μM, AVN-101 10μM",effectively blocking
same,Ki,[10],0.41 to 3.6 nM
same,blockade of α methyl-serotonin-induced fundus contraction,[11],effectively blocking
same,agonistic activity (fundus contraction),[11]; AVN-101 alone,lacked intrinsic agonistic activity
same,increase in the QT interval over vehicle,[12],≤ 10%
same,Fabs,"[13]; PO 10 mg/kg vs IV 2 mg/kg, mean",15.3%
same,AUC,"[13]; iv, 2 mg/kg, AUC0 ⟶t, Mean, IV 2 mg/kg",426 ng·h/mL
same,AUC,"[13]; iv, 2 mg/kg, AUC0 ⟶t, monkey 34887, IV 2 mg/kg",356 ng·h/mL
same,AUC,"[13]; iv, 2 mg/kg, AUC0 ⟶t, monkey 35188, IV 2 mg/kg",496 ng·h/mL
same,AUC,"[13]; iv, 2 mg/kg, AUC0 ⟶∞, Mean, IV 2 mg/kg",792 ng·h/mL
same,AUC,"[13]; iv, 2 mg/kg, AUC0 ⟶∞, monkey 34887, IV 2 mg/kg",388 ng·h/mL
same,AUC,"[13]; iv, 2 mg/kg, AUC0 ⟶∞, monkey 35188, IV 2 mg/kg",1200 ng·h/mL
same,Cmax,"[13]; iv, 2 mg/kg, Mean, IV 2 mg/kg",324 ng/mL
same,Cmax,[13]; [22],304 ng/mL
same,Cmax,[13]; [23],345 ng/mL
same,k el,"[13]; iv, 2 mg/kg, Mean, IV 2 mg/kg",0.000208 s⁻¹
same,k el,[13]; [22],0.000347 s⁻¹
same,k el,[13]; [23],7.17e-05 s⁻¹
same,half-life,"[13]; iv, 2 mg/kg, T1/2, Mean, IV 2 mg/kg",1.63 h
same,half-life,"[13]; iv, 2 mg/kg, T1/2, monkey 34887, IV 2 mg/kg",0.55 h
same,half-life,"[13]; iv, 2 mg/kg, T1/2, monkey 35188, IV 2 mg/kg",2.7 h
same,AUC,"[13]; po, 10 mg/kg, AUC0 ⟶t, Mean, PO 10 mg/kg",360 ng·h/mL
same,AUC,"[13]; po, 10 mg/kg, AUC0 ⟶t, monkey 34920, PO 10 mg/kg",321 ng·h/mL
same,AUC,"[13]; po, 10 mg/kg, AUC0 ⟶t, monkey 35189, PO 10 mg/kg",398 ng·h/mL
same,AUC,"[13]; po, 10 mg/kg, AUC0 ⟶∞, Mean, PO 10 mg/kg",606 ng·h/mL
same,AUC,"[13]; po, 10 mg/kg, AUC0 ⟶∞, monkey 34920, PO 10 mg/kg",637 ng·h/mL
same,AUC,"[13]; po, 10 mg/kg, AUC0 ⟶∞, monkey 35189, PO 10 mg/kg",575 ng·h/mL
same,Cmax,[13]; [24],66 ng/mL
same,Cmax,[13]; [25],53 ng/mL
same,Cmax,[13]; [26],79 ng/mL
same,k el,[13]; [24],3.67e-05 s⁻¹
same,k el,[13]; [25],2.67e-05 s⁻¹
same,k el,[13]; [26],4.5e-05 s⁻¹
same,half-life,"[13]; po, 10 mg/kg, T1/2, Mean, PO 10 mg/kg",5.77 h
same,half-life,"[13]; po, 10 mg/kg, T1/2, monkey 34920, PO 10 mg/kg",7.3 h
same,half-life,"[13]; po, 10 mg/kg, T1/2, monkey 35189, PO 10 mg/kg",4.25 h
same,binding,[14],does not bind
same,Cells with multiple aberrations,[15]; [27],0%
same,Total altered metaphases (%),[15]; [27],0.8 ± 0.4%
same,"cells with aberration, Double fragment",[15]; [27],0%
same,"cells with aberration, Single fragment",[15]; [27],0.8%
same,"cells with aberration, exchanges",[15]; [27],0%
same,"cells with aberration, gaps",[15]; [27],0%
same,Cells with multiple aberrations,[15]; [28],0%
same,Total altered metaphases (%),[15]; [28],1.4 ± 0.5%
same,"cells with aberration, Double fragment",[15]; [28],0%
same,"cells with aberration, Single fragment",[15]; [28],1.2%
same,"cells with aberration, exchanges",[15]; [28],0%
same,"cells with aberration, gaps",[15]; [28],0.2%
same,Cells with multiple aberrations,"[15]; 1 mg/kg PO single dose, males",0%
same,Total altered metaphases (%),"[15]; 1 mg/kg PO single dose, males",1.2 ± 0.5%
same,"cells with aberration, Double fragment","[15]; 1 mg/kg PO single dose, males",0%
same,"cells with aberration, Single fragment","[15]; 1 mg/kg PO single dose, males",1.2%
same,"cells with aberration, exchanges","[15]; 1 mg/kg PO single dose, males",0%
same,"cells with aberration, gaps","[15]; 1 mg/kg PO single dose, males",0%
same,Cells with multiple aberrations,"[15]; 20 mg/kg PO single dose, males",0%
same,Total altered metaphases (%),"[15]; 20 mg/kg PO single dose, males",1.6 ± 0.6%
same,"cells with aberration, Double fragment","[15]; 20 mg/kg PO single dose, males",0%
same,"cells with aberration, Single fragment","[15]; 20 mg/kg PO single dose, males",0.6%
same,"cells with aberration, exchanges","[15]; 20 mg/kg PO single dose, males",0%
same,"cells with aberration, gaps","[15]; 20 mg/kg PO single dose, males",1.0%
same,effect on scopolamine-induced amnesia (time in platform quadrant),[16],effectively reversed
same,"remaining at 0.5 h, 2 µM",[17],2%
same,reversal of pro-amnesic action of Scopolamine,[18],significantly reverse
same,Ki,[19],1.2 to 2 nM
same,Ki,[20],0.41 to 3.6 nM
same,solubility,[21],194 mg/mL
